Measurements gathered from unrelated publications.
Lines come from different studies, so protocols differ.
Target: Serine/threonine-protein kinase Chk2 (CHEK2, Homo sapiens, UniProt O96017)

With `FC(F)(F)Oc1cccc(-c2cnc3ccc(-c4ccncc4)nn23)c1` the remaining binding was 74% (cell-free assay; competition with immobilised ligand; 5 µM).
`O=C(NCC1CCOCC1)c1n[nH]cc1NC(=O)c1c(F)cccc1F` has a remaining binding of 97% (binding; competition with immobilised ligand; 1 µM).
`F[C@@H]1CCN(c2nccc(-c3cnn4ncccc34)n2)C1` has a remaining binding of 100% (binding; 1 µM).
With `CCC(=N\O)/C(C)=C/c1ccc(F)cc1` the remaining binding was 85% (cell-free assay; competition with immobilised ligand; 1 µM).
`COc1ccnn2ncc(-c3ccnc(N(C)C)n3)c12` gave a remaining binding of 87% (binding; 1 µM).
For `COc1ncc2cc3ccccc3nc2c1C#N`, the remaining binding was 100% (cell-free assay; competition with immobilised ligand; 5 µM).
`CCS(=O)(=O)c1cc2cc(C[C@@](O)(CC(C)(C)c3ccc(F)cc3C(N)=O)C(F)(F)F)[nH]c2cn1` gave a remaining binding of 84% (cell-free assay; competition with immobilised ligand; 1 µM).
With `O=C(c1ccc(Nc2ncc(Cl)c(-c3cc4ccccc4s3)n2)cc1)N1CCC(N2CCCC2)CC1` the remaining binding was 82% (binding; competition with immobilised ligand; 1 µM).
`CCCOc1ccc([C@@H]2[C@@H](C(=O)O)[C@H](c3ccc4c(c3)OCO4)CN2CC(=O)Nc2c(CC)cccc2CC)cc1` gave a remaining binding of 98% (cell-free assay; competition with immobilised ligand; 1 µM).
With `CN(C)c1ncc(F)c(-c2cnn3ncccc23)n1` the remaining binding was 100% (binding; 1 µM).
The remaining binding of `CNC(=O)[C@@H]1CC[C@@H](n2c(-c3ccc4cnccc4c3)nc3ccc(C(=O)NCc4cccc(C(N)=O)c4)cc32)C1` is reported as 100% (binding; competition with immobilised ligand; 1 µM).
`CC1CCCN1c1nccc(-c2cnn3ncccc23)n1` (stereo not drawn) has a remaining binding of 100% (binding; 1 µM).
`COc1cnc(Nc2cccc(S(N)(=O)=O)c2)nc1N1CCN(c2ccccc2)CC1` has a remaining binding of 96% (binding; competition with immobilised ligand; 1 µM).
For `O=C(NCc1ncc(C(F)(F)F)cc1Cl)c1ccc2c(c1)C1(CCS(=O)(=O)CC1)[C@H](C1CC1)N2S(=O)(=O)c1ccc(F)cc1`, the remaining binding was 100% (cell-free assay; competition with immobilised ligand; 1 µM).
For `O=C(c1ccc(Nc2nccc(-c3cc4ccccc4s3)n2)cc1)N1CCC(N2CCCC2)CC1`, the remaining binding was 100% (binding; competition with immobilised ligand; 1 µM).
With `Cc1cc(-n2nc(Cc3cc(F)cc(C(F)(F)F)c3)nc2C)ccc1C(N)=O` the remaining binding was 100% (cell-free assay; competition with immobilised ligand; 1 µM).
`Nc1ncc2c(n1)-c1c([nH]c3ccc(C#CC4CC4)cc13)CCCC2` gave a remaining binding of 86% (binding; competition with immobilised ligand; 1 µM).
`O=C(c1ccc(Nc2ncc(Cl)c(-c3ccc(Cl)s3)n2)cc1)N1CCC(N2CCCC2)CC1` gave a remaining binding of 87% (binding; competition with immobilised ligand; 1 µM).
For `N[C@H]1CCN(c2nccc(-c3cnn4ncccc34)n2)C1`, the remaining binding was 98% (binding; 1 µM).
The remaining binding of `CC(C)(O)c1cncc(-c2nc3ccc(F)cc3n2C2CC2)c1` is reported as 100% (cell-free assay; competition with immobilised ligand; 1 µM).
The remaining binding of `C[C@H]1CCN(c2nccc(-c3cnn4ncccc34)n2)C1` is reported as 94% (binding; 1 µM).
The remaining binding of `N#Cc1ccc(Nc2ccc3[nH]c(=O)[nH]c3c2)c(Cl)c1` is reported as 100% (cell-free assay; competition with immobilised ligand; 1 µM).
`CN(c1nccc(-c2cnn3ncccc23)n1)C1CC1` has a remaining binding of 100% (binding; 1 µM).
`c1cncc(-c2cccc(Nc3nccc(NC4CCCCC4)n3)c2)c1` has a remaining binding of 97% (binding; competition with immobilised ligand; 10 µM).
